UBC9 SUMO inh: inhibitors of in vitro SUMOylation cascade, primary screen, biochemical, HTRF, uHTS. HTRF SUMOylation assay, SAE1/SAE2 + UBC9. inhibition, % at 35 µM. hit rate 0.36% among 290,000; in the data active means inhibition above about 50%, passing the limit was not always enough
Target sequence (P63279 whole entry, looked up): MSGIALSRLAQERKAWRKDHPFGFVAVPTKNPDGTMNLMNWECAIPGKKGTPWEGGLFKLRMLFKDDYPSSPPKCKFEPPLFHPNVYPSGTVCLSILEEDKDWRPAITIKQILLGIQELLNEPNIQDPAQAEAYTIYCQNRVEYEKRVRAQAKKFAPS
eIF4E 4G PPI: eIF4E–eIF4G protein interaction inhibitors, primary screen, biochemical, uHTS, TR-FRET, eIF4GI fragment. Eukaryotic translation initiation factor 4E (Mus musculus) + Eukaryotic translation …. TR-FRET eIF4E-eIF4GI(517-606) binding, 2 h. inhibition, % at 21.7 µM. hit rate 0.37% among 220,000
14-3-3 Bad PPI: inhibitors of 14-3-3 zeta/Bad binding, primary screen, biochemical, TR-FRET, bovine 14-3-3 zeta. 14-3-3 protein zeta/delta (Bos taurus), P63103. TR-FRET 14-3-3zeta/Dy647-pBad peptide displacement, 1 h. inhibition, % at 21.7 µM. hit rate 0.71% among 220,000. AID 781, 2007;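 active means inhibition above about 70%, limit read from the data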
Target sequence (P63103 whole entry, looked up): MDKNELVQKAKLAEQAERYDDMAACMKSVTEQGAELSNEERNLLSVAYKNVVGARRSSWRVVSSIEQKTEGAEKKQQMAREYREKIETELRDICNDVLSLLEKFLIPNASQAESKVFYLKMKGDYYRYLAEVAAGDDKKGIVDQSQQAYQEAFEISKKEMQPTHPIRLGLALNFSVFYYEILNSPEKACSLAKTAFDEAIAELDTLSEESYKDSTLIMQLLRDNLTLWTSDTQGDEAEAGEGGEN
p97 ATPase inh: inhibitors of human p97 ATPase, primary screen, biochemical | hit rate 0.42% among 220,000 | recombinant p97 ATPase, Kinase-Glo ATP luminescence, 3 h | Transitional endoplasmic reticulum ATPase (Homo sapiens), P55072 | inhibition, % at 8 µM; in the data active means inhibition above about 15%
NCF1 inh: p47phox/p22phox peptide binding inhibitors, primary screen, biochemical, uHTS, NADPH oxidase regulatory subunit. AID 1274, 2008. inhibition, % at 24.7 µM. Neutrophil cytosol factor 1 (Homo sapiens), P14598. fluorescence polarization, 2 h. hit rate 0.53% among 220,000
Tb MetRS inh: T. brucei MetRS inhibitors, primary screen, biochemical, luminescence | purified T. brucei MetRS, ATP depletion, Kinase-Glo luminescence | inhibition, % at 11.9 µM | hit rate 0.4% among 360,000 | AID 624268, 2012;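 active means inhibition above a per-plate cutoff of the control wells' mean inhibition plus 3 SD, cut at about 5.5% in these data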
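Dosing: 11.9 µM compound single dose, 0.9% DMSO; Assay system: purified T. brucei MetRS enzyme; Measured by: Kinase-Glo luciferase luminescence reporting remaining unconsumed ATP; Schedule: 15 min plus 2 h at 25 °C.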
Numbers stand for hits; n = inactive; x = not tested or not shown. A selection: hits, their analogues and other compounds. The true share with any hit is near 1.6%.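 How the source made its calls, unless noted: active means inhibition above about 30% (limit read from the data); inactive means the rest.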

SMILES	UBC9 SUMO inh	eIF4E 4G PPI	14-3-3 Bad PPI	p97 ATPase inh	NCF1 inh	Tb MetRS inh
O=C(C1CCC(=O)N1C1CCCC1)N1CCC2(CC1)OCCO2 (stereo not drawn)	n	n	n	n	n	n
CN1CCN(C(=O)COc2ccc(S(=O)(=O)NCc3ccccc3)cc2Cl)CC1	n	n	75.4	n	n	n
Cc1cccc(C)c1-n1nnnc1C(c1cccc2ccccc12)N1CCC2(CC1)C(=O)NCN2c1ccccc1 (stereo not drawn)	x	x	x	x	x	n
CN(C)c1ccc2c(c1)N=C(c1ccco1)OP2(=S)N1CCOCC1 (stereo not drawn)	n	41.3	n	n	n	n
COC1CC2C=C(C)C=CC=CC(=O)NC(c3ccccc3)CC=CCCC(O)CC(=O)C2=C1O (stereo not drawn)	x	x	x	x	x	n
CN1CCN2c3ccc(N)cc3CC3(C(=O)NC(=O)NC3=O)C2C1 (stereo not drawn)	78.9	93.5	95.8	n	n	n
CN1C(=O)N(C)C(=O)C2(Cc3cc(N)ccc3N3CCN(c4ccccc4F)CC32)C1=O (stereo not drawn)	n	n	82.3	n	n	x
c1ccc(OCC2CO2)cc1 (stereo not drawn)	x	x	x	x	x	n
c1ccc(CCn2nnnc2CN2CCC(n3nnc4ccccc43)CC2)cc1	n	n	n	n	n	n
Fc1ccc2c(c1)nnn2C1CCN(Cc2nnnn2CCc2ccccc2)CC1	n	n	75.6	n	n	n
CC12Nc3ccccc3C(=O)N1Cc1cnnn1-c1ccccc12 (stereo not drawn)	x	x	x	x	x	n
COC(=O)C1=C(C(=O)OC)SC2(S1)C(C(=O)OC)=C(C(=O)OC)Sc1c2ssc1=O	x	x	x	x	x	n
CC(Cc1ccccc1)[n+]1cc(/N=C(\[O-])N(C)C)on1 (stereo not drawn)	n	n	85.5	n	n	n
CCn1c(O)c(C(c2ccccn2)c2c(O)n(CC)c(=S)[nH]c2=O)c(=O)[nH]c1=S	n	n	73.3	n	n	n
c1ccc(-c2[nH]c[n+](CC3CO3)c2-c2ccccc2)cc1 (stereo not drawn)	n	n	n	n	30.6	x
O=c1[nH]c2ccccc2n1C1CCN(C(c2cc3ccccc3o2)c2nnnn2-c2ccc3c(c2)OCCO3)CC1 (stereo not drawn)	x	x	x	x	x	n
CO[C@H]1C=CCCC=CC(=O)O[C@H]([C@H](C)C(=O)CCCC2CC(=O)NC(=O)C2)C(C)=C[C@@H](C)[C@@H]1O	x	x	x	x	x	n
CCOC(=O)[C@]12Cc3c(cc(OC)c(OC)c3OC)[C@H]1N(C1CCCCC1)C(=O)c1ccccc12	x	x	x	x	x	n
CCN1C(=O)N(CC)C(=O)C2(Cc3ccccc3N3CCN(c4ccccc4)CC32)C1=O (stereo not drawn)	n	n	n	n	n	n
C[C@@]12CC[C@@H](c3cc4c(cc3C1)OCO4)N2c1ccccc1	x	x	x	x	x	n
CC(C)C[C@H]1COc2cc(N3CCN(C)CC3)ccc2S(=O)(=O)N1	x	x	x	x	x	n
COC(=O)C1(F)C(=O)NC(=O)NC1O (stereo not drawn)	x	x	x	x	x	n
CCCCCCCCCOc1ccc2[nH]cc(CCN)c2c1	n	n	n	n	92.0	x
Cc1cc(S(=O)(=O)NCC(C)C)ccc1OCC(=O)N1CCN(Cc2ccccc2)CC1	n	n	n	n	n	n
CN(C)c1ccc(/C=C/[N+](=O)[O-])cc1	n	n	n	n	43.0	n
O=C(O)CCC(=O)NCCC1=c2ccccc2=N/C1=C\c1c(O)n(Cc2ccc(F)cc2)c(=S)[nH]c1=O	n	59.8	74.7	n	n	n
O=C1NC(=O)C2(Cc3ccccc3N3CCCC32)C(=O)N1 (stereo not drawn)	n	n	n	n	n	n
O=C(C1CC(=O)N(C2CCCCCCC2)C1)N1CCC2(CC1)OCCO2 (stereo not drawn)	n	n	n	n	34.5	n

Bioassay records (PubChem BioAssay)
